# Measured values reported in publication PMC4091685 (Cancer chemotherapy and pharmacology, 2014).
# Where two headings read alike, the source gives them in different places.
# How the values were obtained:
# in vivo = conditions: rat
# [1] = system: AML patient cells (bulk, CD34+, CD34+CD38−, CD34+CD38+); assay: Apoptosis; type: cell-based; conditions: Homo sapiens, 24 h
# Method in brief: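 Fresh peripheral blood came from AML patients with blasts of 95% or higher. Mononuclear cells were isolated on Ficoll-Hypaque and cultured in RPMI 1640 with 10% heat-inactivated FCS, 2mM glutamine and penicillin/streptomycin, on murine MS-5 stromal cells. Cells were stained for CD45, CD34, CD38 and annexin V Cy5, with leukemic cells gated as CD45+. Flow cytometry gave % annexin V+ cells, and EC50 was derived across test compound concentrations. Representative of two patients' samples.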
# [2] = rat, in vivo
# [3] = MTD following a single i.v. injection in rats; conditions: Sprague Dawley, rat, in vivo, iv
# Sprague-Dawley rats [4] = assay: 7-day repeat dose i.v. rat toxicology comparison study; conditions: MRx102 3.0 mg/kg/day or triptolide 0.3 mg/kg/day i.v.
# [5] = as above; conditions: both, Sprague-Dawley, rat, in vivo, iv
# [6] = beagle, dog, in vivo
# [7] = system: MV4–11 human AML cell line; assay: In vitro cytotoxic activity, Alamar Blue viability assay; type: cell-based
# [8] = system: AML patient cells (bulk, CD34+, CD34+CD38−, CD34+CD38+); assay: Viable cell count in AML patients' samples, flow cytometry; type: cell-based; conditions: Homo sapiens, 24 h
# Method in brief: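 AML patient peripheral blood (blasts 95% or higher) was Ficoll-Hypaque purified and cultured in RPMI 1640 with 10% heat-inactivated FCS, 2mM glutamine and penicillin/streptomycin, cocultured with murine MS-5 stromal cells. Leukemic cells were gated CD45+ and subdivided by CD34/CD38. Viable counts came from CountBright beads on annexin V/7-AAD-negative events by flow cytometry. EC50 was derived across test compound concentrations. Representative of two patients' samples.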
# Sprague-Dawley rats [9] = conditions: rat, in vivo, iv
# [10] = female, Sprague Dawley, iv, 0.05 mg/kg/day
# [11] = female, Sprague Dawley, iv, 0.15 mg/kg/day
# [12] = female, Sprague Dawley, iv, 0.3 mg/kg/day
# [13] = male, Sprague Dawley, iv, 0.05 mg/kg/day
# [14] = male, Sprague Dawley, iv, 0.15 mg/kg/day
# [15] = male, Sprague Dawley, iv, 0.3 mg/kg/day
# [16] = female, Sprague-Dawley, iv, 3 mg/kg/day
# [17] = male, Sprague Dawley, iv, 0.5 mg/kg/day
# [18] = male, Sprague Dawley, iv, 1.5 mg/kg/day
# [19] = male, Sprague Dawley, iv, 3 mg/kg/day
# [20] = male, Sprague-Dawley, iv, 1.5 mg/kg/day
# [21] = male, Sprague-Dawley, iv, 3 mg/kg/day
smiles,measurement,setting,value
CC(C)[C@]12O[C@H]1[C@@H]1O[C@]13[C@]1(O[C@H]1C[C@H]1C4=C(CC[C@@]13C)C(=O)OC4)[C@@H]2O [Triptolide],clearance,"in vivo; Sprague-Dawley, Cl range",15.5 to 102 mL/min
same,Vd,"in vivo; Sprague-Dawley, Vz range",0.2 to 2.2 L
same,AUC0-inf,"in vivo; both, Sprague Dawley, iv, AUC0-inf Median",51.4 ng·h/mL
same,Cmax,"in vivo; both, Sprague Dawley, iv, Cmax Median",59 ng/mL
same,Cmax,"in vivo; both, Sprague Dawley, iv, Cmax Range",11 to 189 ng/mL
same,half-life,"in vivo; both, Sprague Dawley, iv, T1/2,e Median",13.2 min
same,half-life,"in vivo; both, Sprague Dawley, iv, T1/2,e Range",9 to 23.4 min
same,Tmax,in vivo; [10],15 min
same,AUC0-inf,"in vivo; female, Sprague Dawley, iv, 0.05 mg/kg/day, AUC0-inf",12.5 ng·h/mL
same,clearance,"in vivo; female, Sprague Dawley, iv, 0.05 mg/kg/day, Cl",66.7 mL/min
same,Cmax,"in vivo; female, Sprague Dawley, iv, 0.05 mg/kg/day, Cmax",15.4 ng/mL
same,half-life,"in vivo; female, Sprague Dawley, iv, 0.05 mg/kg/day, T1/2,e",15 min
same,Vd,"in vivo; female, Sprague Dawley, iv, 0.05 mg/kg/day, Vz",1.4 L
same,Tmax,in vivo; [11],15 min
same,AUC0-inf,"in vivo; female, Sprague Dawley, iv, 0.15 mg/kg/day, AUC0-inf",72.1 ng·h/mL
same,clearance,"in vivo; female, Sprague Dawley, iv, 0.15 mg/kg/day, Cl",35 mL/min
same,Cmax,"in vivo; female, Sprague Dawley, iv, 0.15 mg/kg/day, Cmax",74.6 ng/mL
same,half-life,"in vivo; female, Sprague Dawley, iv, 0.15 mg/kg/day, T1/2,e",19.8 min
same,Vd,"in vivo; female, Sprague Dawley, iv, 0.15 mg/kg/day, Vz",1 L
same,Tmax,in vivo; [12],15 min
same,AUC0-inf,"in vivo; female, Sprague Dawley, iv, 0.3 mg/kg/day, AUC0-inf",162 ng·h/mL
same,C0,in vivo; [12],436 ng/mL
same,clearance,"in vivo; female, Sprague Dawley, iv, 0.3 mg/kg/day, Cl",31.7 mL/min
same,Cmax,"in vivo; female, Sprague Dawley, iv, 0.3 mg/kg/day, Cmax",189 ng/mL
same,half-life,"in vivo; female, Sprague Dawley, iv, 0.3 mg/kg/day, T1/2,e",23.4 min
same,Vd,"in vivo; female, Sprague Dawley, iv, 0.3 mg/kg/day, Vz",1 L
same,Cmax,"in vivo; female, Sprague-Dawley, iv, 0.3 mg/kg, Cmax range",11 to 189 ng/mL
same,Tmax,in vivo; [13],15 min
same,half-life,"in vivo; male, Sprague Dawley, iv, 0.05 mg/kg/day, T1/2,e",9 min
same,Tmax,in vivo; [14],15 min
same,C0,in vivo; [14],234 ng/mL
same,clearance,"in vivo; male, Sprague Dawley, iv, 0.15 mg/kg/day, Cl",48.3 mL/min
same,Cmax,"in vivo; male, Sprague Dawley, iv, 0.15 mg/kg/day, Cmax",59 ng/mL
same,half-life,"in vivo; male, Sprague Dawley, iv, 0.15 mg/kg/day, T1/2,e",11.4 min
same,Vd,"in vivo; male, Sprague Dawley, iv, 0.15 mg/kg/day, Vz",0.8 L
same,Tmax,in vivo; [15],15 min
same,AUC0-inf,"in vivo; male, Sprague Dawley, iv, 0.3 mg/kg/day, AUC0-inf",101 ng·h/mL
same,C0,in vivo; [15],383 ng/mL
same,clearance,"in vivo; male, Sprague Dawley, iv, 0.3 mg/kg/day, Cl",50 mL/min
same,Cmax,"in vivo; male, Sprague Dawley, iv, 0.3 mg/kg/day, Cmax",130 ng/mL
same,half-life,"in vivo; male, Sprague Dawley, iv, 0.3 mg/kg/day, T1/2,e",10.8 min
same,Vd,"in vivo; male, Sprague Dawley, iv, 0.3 mg/kg/day, Vz",0.8 L
same,Cmax,"in vivo; male, Sprague-Dawley, iv, 0.3 mg/kg, Cmax range",18.2 to 130 ng/mL
same,EC50,"[1]; read-out: EC50 - Annexin V +, 24 h, + MS-5, Bulk",2.34 nM
same,EC50,"[1]; read-out: EC50 - Annexin V +, 24 h, + MS-5, CD34+",2.35 nM
same,EC50,"[1]; read-out: EC50 - Annexin V +, 24 h, + MS-5, CD34+38+",2.3 nM
same,EC50,"[1]; read-out: EC50 - Annexin V +, 24 h, + MS-5, CD34+38−",2.37 nM
same,EC50,"[1]; read-out: EC50 - Annexin V +, 24 h, Alone, Bulk",2.13 nM
same,EC50,"[1]; read-out: EC50 - Annexin V +, 24 h, Alone, CD34+",2.13 nM
same,EC50,"[1]; read-out: EC50 - Annexin V +, 24 h, Alone, CD34+38+",2.09 nM
same,EC50,"[1]; read-out: EC50 - Annexin V +, 24 h, Alone, CD34+38−",2.14 nM
same,"T1/2,e of triptolide after MRx102 injection relative to after triptolide",[2]; Sprague-Dawley,over 7 fold
same,"T1/2,e range",[2]; Sprague-Dawley,51 to 222 min
same,AUC0-inf Median,"[2]; both, Sprague Dawley, iv",29.69 ng·h/mL
same,Cmax Median,"[2]; both, Sprague Dawley, iv",23.8 ng/mL
same,Cmax range,"[2]; both, Sprague Dawley, iv",7.83 to 41.1 ng/mL
same,"T1/2,e Median","[2]; both, Sprague Dawley, iv",96 min
same,"T1/2,e range","[2]; both, Sprague Dawley, iv",51 to 786 min
same,AUC0-inf,[2]; [10],8.14 ng·h/mL
same,Cl,[2]; [10],6.1 L/h
same,Cmax,[2]; [10],11.0 ng/mL
same,Vz,[2]; [10],2.2 L
same,AUC0-inf,[2]; [11],36.82 ng·h/mL
same,Cl,[2]; [11],4.1 L/h
same,Cmax,[2]; [11],48.6 ng/mL
same,Vz,[2]; [11],1.3 L
same,Cmax range,"[2]; female, Sprague-Dawley, iv, 3 mg/kg",11.8 to 41.1 ng/mL
same,Cmax,[2]; [16],41.1 ng/mL
same,Tmax,[2]; [16],60 min
same,"T1/2,e",[2]; [13],10.2 min
same,Vz,[2]; [13],0.2 L
same,AUC0-inf,[2]; [14],37.95 ng·h/mL
same,C0,[2]; [14],130 ng/mL
same,Cl,[2]; [14],4.0 L/h
same,Cmax,[2]; [14],49.7 ng/mL
same,"T1/2,e",[2]; [14],12.6 min
same,Vz,[2]; [14],1.2 L
same,AUC0-inf,[2]; [15],75.92 ng·h/mL
same,C0,[2]; [15],273 ng/mL
same,Cl,[2]; [15],4.0 L/h
same,"T1/2,e",[2]; [15],14.4 min
same,AUC0-inf,[2]; [17],15.97 ng·h/mL
same,"T1/2,e",[2]; [17],51 min
same,AUC0-inf,[2]; [18],164.8 ng·h/mL
same,Cmax,[2]; [18],9.17 ng/mL
same,"T1/2,e",[2]; [18],786 min
same,Tmax,[2]; [18],30 min
same,AUC0-inf,[2]; [19],66.12 ng·h/mL
same,Cmax,[2]; [19],16.0 ng/mL
same,"T1/2,e",[2]; [19],222 min
same,AUC0-inf,[2]; [20],12.66 ng·h/mL
same,Cmax,[2]; [20],7.83 ng/mL
same,"T1/2,e",[2]; [20],66 min
same,Cmax range,"[2]; male, Sprague-Dawley, iv, 3 mg/kg",7.83 to 32.5 ng/mL
same,AUC0-inf,[2]; [21],269.69 ng·h/mL
same,Cmax,[2]; [21],17.7 ng/mL
same,"T1/2,e",[2]; [21],84 min
same,accumulation index,[2],less than unity
same,MTD,[3]; female,0.317 mg/kg
same,MTD,[3]; male,0.63 mg/kg
same,survival of high-dose females,Sprague-Dawley rats [4],euthanized prior to Day 7
same,NOAEL at 7 days,[5],0.05 to 0.15 mg/kg
same,AUC0–24hr Median,[6]; iv,34.83 ng·h/mL
same,AUC0–24hr Range,[6]; iv,1.50 to 212.0 ng·h/mL
same,Cmax Median,[6]; iv,3.44 ng/mL
same,Cmax range,[6]; iv,2.0 to 49.0 ng/mL
same,Cmax range,[6]; female,2.0 to 21.1 ng/mL
same,Cmax range,[6]; male,2.22 to 49.0 ng/mL
same,AUC0–24hr,"[6]; male, iv, 0.1 mg/kg/day",25.53 ng·h/mL
same,Cmax,"[6]; male, iv, 0.1 mg/kg/day",2.22 ng/mL
same,Tmax,"[6]; male, iv, 0.1 mg/kg/day",120 min
same,IC50,"[7]; MV4-11, 24 h",24.1 nM
same,IC50,"[7]; MV4-11, 48 h",7.29 nM
same,IC50,"[7]; MV4-11, 72 h",5.6 nM
same,EC50,"[8]; read-out: EC50 -Cell Count, 24 h, + MS-5, Bulk",2.33 nM
same,EC50,"[8]; read-out: EC50 -Cell Count, 24 h, + MS-5, CD34+",2.38 nM
same,EC50,"[8]; read-out: EC50 -Cell Count, 24 h, + MS-5, CD34+38+",2.62 nM
same,EC50,"[8]; read-out: EC50 -Cell Count, 24 h, + MS-5, CD34+38−",2.3 nM
same,EC50,"[8]; read-out: EC50 -Cell Count, 24 h, Alone, Bulk",2.19 nM
same,EC50,"[8]; read-out: EC50 -Cell Count, 24 h, Alone, CD34+",2.15 nM
same,EC50,"[8]; read-out: EC50 -Cell Count, 24 h, Alone, CD34+38+",2.13 nM
same,EC50,"[8]; read-out: EC50 -Cell Count, 24 h, Alone, CD34+38−",2.13 nM
same,"histopathology, females",Sprague-Dawley rats [9],no microscopic effect
same,"histopathology, males",Sprague-Dawley rats [9],intraluminal cellular debris in the epididymis
same,reticulocytes,Sprague-Dawley rats [9],decreased reticulocytes
